Assay results pooled from the literature.
Protocols differ between the studies behind these lines.
Cell line: A549
Effect on: cell growth or viability

SMILES	assay	conditions	IC50
COc1ccnc(COc2ccc(NC(=O)Nc3ccc(Cl)c(C(F)(F)F)c3)cc2)c1OC	MTT	72 h	15.4 µM
O=C(O)c1ccc(-n2nc(-c3ccccc3O)nc2-c2ccccc2O)cc1	MTT	72 h	12.1 µM
CN(C)CCn1cccc1/C=N/NC(=O)Nc1cc2c(Nc3ccc(F)c(Cl)c3)ncnc2cc1O[C@H]1CCOC1	MTT	72 h	1.84 µM
O=C1Nc2ccc(Cl)cc2/C1=N/NC(=O)c1cc2ccccc2[nH]1	–	–	19.7 µM
COc1cc(N(C)CCN(C)C)c(NC(=O)C=C(C)C)cc1Nc1nc(N2CCc3sccc3C2)c2sccc2n1	MTT	–	27.9 µM
Cc1ccc(C)n1-c1ccc(C(=O)NNC=O)cc1	MTT	72 h	219 µM
COc1cc([C@@H]2c3cc4c(cc3[C@@H](O[C@@H]3O[C@@H]5CO[C@@H](C)O[C@H]5[C@H](O)[C@H]3O)[C@H]3COC(=O)[C@H]23)OCO4)cc(OC)c1O	MTT	48 h	11.9 µM
Oc1ncnc2cc(Nc3nc(-c4ccc(Cl)cc4)cs3)ccc12	MTT	–	20.8 µM
COc1ccccc1OCCNC[C@@H](O)COc1cccc2[nH]c3ccccc3c12	CCK-8	–	23.4 µM
c1ccc2cc(-c3nnc(NC4CCCCC4)[nH]3)ccc2c1	–	48 h	1.22 µM
Cn1c(=O)c2c(ncn2Cc2nnc(SCC(=O)Nc3ccc(Cl)c(Cl)c3)n2-c2ccccc2)n(C)c1=O	MTT	–	80.6 µM
CNC(=O)c1cc(Oc2ccc(NC(=O)Nc3ccc(Cl)c(C(F)(F)F)c3)cc2)ccn1	MTT	24 h	> 40 µM
COc1ccnc(COc2ccc(NC(=O)Nc3cc(F)cc(F)c3)cc2)c1OC	MTT	72 h	17.3 µM
CN(C)CCCn1cccc1/C=N/NC(=O)Nc1cc2c(Nc3ccc(F)c(Cl)c3)ncnc2cc1O[C@H]1CCOC1	MTT	72 h	6.17 µM
O=C(NC(=S)NC1CCCCC1)c1ccc2ccccc2c1	–	48 h	5.72 µM
C=C(Cl)C(=O)Nc1cc(Nc2nc(N3CCOCC3)c3sccc3n2)c(OC)cc1N(C)CCN(C)C	MTT	–	0.107 µM
COc1ccc(/C=C2\SC(=S)N(CC(=O)Nc3ccccc3)C2=O)cc1	MTT	–	25.7 µM
CCC(=O)Nc1cc(Nc2nc(N3CCc4sccc4C3)c3cccnc3n2)c(OC)cc1N1CCN(C(C)=O)CC1	MTT	–	7.01 µM
COc1ccccc1CCNCC(O)COc1cccc2[nH]c3ccccc3c12 (stereo not shown)	CCK-8	72 h	13.3 µM
CC1=C(O)C(=O)C=C2C1=CC=C1[C@@]2(C)CC[C@@]2(C)[C@@H]3C[C@](C)(C(=O)OCCCn4ccc5ccccc54)CC[C@]3(C)CC[C@]12C	MTT	48 h	> 100 µM
COC(C)(C)CCC[C@](C)(O)[C@H]1CC[C@]2(C)[C@@H]1[C@H](O)C[C@@H]1[C@@]3(C)CC[C@H](O)C(C)(C)[C@@H]3CC[C@]12C	MTT	72 h	4.88 µM
Brc1ccc(Nc2nc(NCc3ccccc3)nc(NCc3ccccc3)n2)cc1	SRB	72 h	14.9 µM
